This note sets out measurements from ChEMBL document CHEMBL4190407, “Identification of Morpholino Thiophenes as Novel Mycobacterium tuberculosis Inhibitors, Targeting QcrB” (J Med Chem, 2018).

Converted amounts (≈) assume the structure as drawn. The source made the active and inactive calls. The rule behind the calls is not given here.

The nature of data set [1]: Intrinsic clearance in CD-1 mouse liver microsomes in presence of NADPH up to 30 mins by UPLC-MS/MS analysis. The class given is ADME, microsome. The settings on record: 0.5 h. (Liver microsomes are a subcellular fraction often used to study metabolism.)
Data set [2] deals with Cytochrome bc1 complex cytochrome b subunit (Mycobacterium tuberculosis (strain ATCC 25618 / H37Rv)) (UniProt P9WP37). The data set is described as follows: Inhibition of QcrB in Mycobacterium tuberculosis H37Rv ATCC 25618 assessed as reduction in ATP level measured after 24 hrs by BacTiter-Glo assay. In outline: (§1)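 H37Rv exposed to compounds for 24 h. Intrabacterial ATP measured by BacTiter-Glo as relative luminescence units, with growth followed by OD590. Representative of 2 independent experiments.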

In data set [3] the test system is Mycobacterium tuberculosis. The data set can be described thus: Antimycobacterial activity against Mycobacterium tuberculosis H37Rv ATCC 25618 after 5 days. The class given is functional. The settings on record: H37Rv ATCC 25618, 120 h. The procedure, abridged: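 Growth measured in Middlebrook 7H9 with 10% OADC and 0.05% Tween 80 under aerobic conditions, covering H37Rv (ATCC 25618) and QcrB mutant strains. Growth read after 5 days at 37 °C. MIC90 is the concentration giving 90% growth inhibition, obtained by curve fitting (Levenberg–Marquardt). Mean ± SD of at least two independent experiments.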

Data set [4] deals with Vero. The data set can be described thus: Cytotoxicity against African green monkey Vero cells assessed as growth inhibition measured after 2 days by CellTiter-Glo assay. The class given is cell-based. As to conditions: Chlorocebus sabaeus, 48 h. On the technique in general: In ATP-based viability assays light output follows the ATP content of the culture.
Data set [5] has as its target Cytochrome bc1 complex cytochrome b subunit (Mycobacterium tuberculosis (strain ATCC 25618 / H37Rv)) (UniProt P9WP37). The data set can be described thus: Inhibition of QcrB in Mycobacterium tuberculosis H37Rv ATCC 25618 assessed as reduction in ATP level measured up to 0.1 uM after 24 hrs by BacTiter-Glo assay. The procedure, abridged:
as §1

Data set [6] in a line: Clearance in human liver microsomes. The class given is ADME, microsome.
Data set [7] deals with Cytochrome P450 2D6 (Homo sapiens, UniProt P10635). The data set is described as follows: Inhibition of CYP2D6 (unknown origin). The data set is classed as ADME.
For data set [8], the target named is Cytochrome P450 2C9 (Homo sapiens, UniProt P11712). The data set is described as follows: Inhibition of CYP2C9 (unknown origin). The data set is classed as ADME.
The target in data set [9] is T1, Cytochrome P450 1A2 (Homo sapiens, UniProt P05177).
T1 sequence (P05177 whole entry): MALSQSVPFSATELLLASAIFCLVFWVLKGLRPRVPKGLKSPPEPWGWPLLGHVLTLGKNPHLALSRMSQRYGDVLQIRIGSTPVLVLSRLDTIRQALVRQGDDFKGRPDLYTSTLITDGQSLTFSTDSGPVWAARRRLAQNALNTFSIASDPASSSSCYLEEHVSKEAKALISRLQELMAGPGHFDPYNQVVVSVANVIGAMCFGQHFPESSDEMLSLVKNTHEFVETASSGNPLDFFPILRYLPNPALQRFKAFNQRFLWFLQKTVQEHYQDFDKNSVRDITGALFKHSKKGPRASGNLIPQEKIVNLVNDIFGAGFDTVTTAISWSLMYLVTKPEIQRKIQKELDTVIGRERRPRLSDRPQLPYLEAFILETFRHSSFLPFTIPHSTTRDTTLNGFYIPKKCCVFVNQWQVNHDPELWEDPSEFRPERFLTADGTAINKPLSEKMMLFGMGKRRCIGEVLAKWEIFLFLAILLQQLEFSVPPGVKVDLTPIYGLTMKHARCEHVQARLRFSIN
The data set is described as follows: Inhibition of CYP1A2 (unknown origin). The class given is ADME.

In data set [10] the target is Cytochrome P450 2C19 (Homo sapiens, UniProt P33261). The data set is described as follows: Inhibition of CYP2C19 (unknown origin). The class given is ADME.
Data set [11] has as its system Vero. The data set is described as follows: Cytotoxicity against African green monkey Vero cells. The data set is classed as cell-based. As to conditions: chlorocebus sabaeus.
Data set [12] concerns Mus musculus. The data set is described as follows: AUC in C57 Black mouse at 3 mg/kg, iv administered as bolus dose by UPLC-MS/MS analysis. The data set is classed as ADME, organism-based. The settings on record: in vivo.
The test system of data set [13] is Mus musculus. The data set is described as follows: In vivo drug metabolism in C57 Black mouse assessed as oxidation of morpholine at 3 mg/kg, iv administered as bolus dose or 10 mg/kg, po via gavage by UPLC-MS/MS analysis. The class given is ADME, organism-based.
Data set [14] concerns Mus musculus. The data set is described as follows: In vivo drug metabolism in C57 Black mouse assessed as de-ethylation at 3 mg/kg, iv administered as bolus dose or 10 mg/kg, po via gavage by UPLC-MS/MS analysis. The data set is classed as ADME, organism-based.
In data set [15] the test system is Mus musculus. The data set is described as follows: Toxicity in C57BL/6 mouse infected with Mycobacterium tuberculosis H37Rv at 100 mg/kg, po for 4 consecutive days starting from day 5 post infection. The data set is classed as organism-based. The settings on record: in vivo.
Data set [16] has as its system Mus musculus. The data set is described as follows: Toxicity in C57BL/6 mouse infected with Mycobacterium tuberculosis H37Rv at 30 mg/kg, po for 8 consecutive days starting from day 1 post infection. The class given is organism-based. The settings on record: in vivo.

Sequence of Cytochrome bc1 complex cytochrome b subunit (Mycobacterium tuberculosis (strain ATCC 25618 / H37Rv)) (P9WP37 whole entry, one chain of several): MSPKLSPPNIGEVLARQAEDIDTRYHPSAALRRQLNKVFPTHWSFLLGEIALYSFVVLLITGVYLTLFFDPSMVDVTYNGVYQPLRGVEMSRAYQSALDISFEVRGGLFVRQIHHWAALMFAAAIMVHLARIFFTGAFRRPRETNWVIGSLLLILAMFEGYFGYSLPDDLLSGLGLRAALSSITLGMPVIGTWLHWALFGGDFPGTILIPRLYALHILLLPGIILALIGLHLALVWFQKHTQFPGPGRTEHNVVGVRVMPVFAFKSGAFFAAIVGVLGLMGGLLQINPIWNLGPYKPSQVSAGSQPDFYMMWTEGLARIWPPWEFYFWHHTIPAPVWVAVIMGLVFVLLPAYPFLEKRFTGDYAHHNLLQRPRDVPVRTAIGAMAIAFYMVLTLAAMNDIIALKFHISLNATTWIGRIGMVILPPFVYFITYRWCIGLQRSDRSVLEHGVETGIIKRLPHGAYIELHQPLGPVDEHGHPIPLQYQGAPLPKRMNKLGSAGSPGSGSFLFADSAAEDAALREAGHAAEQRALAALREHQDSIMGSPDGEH
Sequence of Cytochrome P450 2C19 (P33261 whole entry): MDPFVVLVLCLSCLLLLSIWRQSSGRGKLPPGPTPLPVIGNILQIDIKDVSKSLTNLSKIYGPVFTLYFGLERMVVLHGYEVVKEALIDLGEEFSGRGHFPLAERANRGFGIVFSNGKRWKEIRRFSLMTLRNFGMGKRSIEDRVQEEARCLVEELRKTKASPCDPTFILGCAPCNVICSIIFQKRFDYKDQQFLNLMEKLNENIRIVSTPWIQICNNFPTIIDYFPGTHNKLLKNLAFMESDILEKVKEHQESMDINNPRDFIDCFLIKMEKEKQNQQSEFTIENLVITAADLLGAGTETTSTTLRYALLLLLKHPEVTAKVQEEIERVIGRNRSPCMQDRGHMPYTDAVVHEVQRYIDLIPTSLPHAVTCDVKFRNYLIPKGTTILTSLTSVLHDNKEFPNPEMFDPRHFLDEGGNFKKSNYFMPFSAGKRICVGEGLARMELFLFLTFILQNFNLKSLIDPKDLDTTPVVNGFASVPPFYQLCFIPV
Sequence of Cytochrome P450 2C9 (P11712 whole entry): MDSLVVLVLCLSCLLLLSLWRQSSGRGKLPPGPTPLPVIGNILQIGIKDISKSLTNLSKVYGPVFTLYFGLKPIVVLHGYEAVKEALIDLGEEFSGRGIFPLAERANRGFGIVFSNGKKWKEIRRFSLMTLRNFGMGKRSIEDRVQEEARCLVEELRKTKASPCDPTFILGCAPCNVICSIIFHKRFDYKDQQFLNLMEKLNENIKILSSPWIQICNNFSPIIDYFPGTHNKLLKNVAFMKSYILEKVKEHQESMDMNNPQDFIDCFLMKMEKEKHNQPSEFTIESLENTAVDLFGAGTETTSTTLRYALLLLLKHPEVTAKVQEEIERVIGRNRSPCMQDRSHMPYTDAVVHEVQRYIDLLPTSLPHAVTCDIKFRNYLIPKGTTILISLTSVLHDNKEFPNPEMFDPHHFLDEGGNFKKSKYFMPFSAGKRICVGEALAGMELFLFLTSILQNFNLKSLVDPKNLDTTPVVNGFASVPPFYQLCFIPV
Sequence of Cytochrome P450 2D6 (P10635 whole entry): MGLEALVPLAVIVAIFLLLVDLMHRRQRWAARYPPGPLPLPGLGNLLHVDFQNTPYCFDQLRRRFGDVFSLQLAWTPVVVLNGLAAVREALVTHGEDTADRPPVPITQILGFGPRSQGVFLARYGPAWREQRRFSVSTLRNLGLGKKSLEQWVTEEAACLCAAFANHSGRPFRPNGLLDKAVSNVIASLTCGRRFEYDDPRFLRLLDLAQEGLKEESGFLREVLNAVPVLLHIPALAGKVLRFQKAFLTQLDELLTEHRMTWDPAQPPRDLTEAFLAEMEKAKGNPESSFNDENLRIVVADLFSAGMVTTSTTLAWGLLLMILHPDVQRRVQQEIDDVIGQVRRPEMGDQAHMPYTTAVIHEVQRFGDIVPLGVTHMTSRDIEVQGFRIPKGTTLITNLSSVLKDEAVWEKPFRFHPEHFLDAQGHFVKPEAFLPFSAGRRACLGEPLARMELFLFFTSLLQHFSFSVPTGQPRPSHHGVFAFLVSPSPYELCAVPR

`CNC(=O)c1sc(N2CCOCC2)cc1OCCc1ccccc1`: the intrinsic clearance in [1] was 36 mL/min/g. Also, the inhibition entry in data set [2] is “Dose-dependent effect”.

Turning to `O=C(NO)c1sc(N2CCOCC2)cc1OCCc1ccccc1`, the intrinsic clearance in [1] was 6 mL/min/g.

What is called MIC90 is the lowest concentration that inhibits either 90% of growth or 90% of the strains tested, depending on the study. In general, IC50 refers to the point on the concentration scale where inhibition reaches its midpoint. Consider `COCCN(C)c1cc(OCCc2ccccc2)c(C(N)=O)s1`, for which the MIC90 in [3] is more than 20 µM. Besides, the IC50 in [4] was more than 100 µM. Further, in data set [1], the intrinsic clearance came to 28 mL/min/g.

As to `CNC(=O)c1sc(N2CC3CC2CO3)cc1OCCc1ccccc1` (stereo not drawn), in data set [1], the intrinsic clearance was determined as 13 mL/min/g.

Consider `NC(=O)c1sc(N2CCOCC2)cc1CCCc1ccc(F)cc1`, for which, in data set [3], the MIC90 came out at 0.9 µM (≈ 0.314 µg/mL). Moreover, the IC50 in data set [4] was more than 100 µM. Further, in data set [1], the intrinsic clearance turned out to be 13 mL/min/g.

As to `CCc1nc2ccc(Cl)cn2c1C(=O)NCc1ccc(N2CCC(c3ccc(OC(F)(F)F)cc3)CC2)cc1`, the inhibition result in [5] was “Active”.

`NC(=O)c1sc(N2CCOCC2)cc1OCCc1cccc(F)c1`: the intrinsic clearance in data set [1] amounted to 18 mL/min/g. The inhibition entry in data set [2] was “Dose-dependent effect”.

Usually AUC stands for the area under the concentration-time curve, a measure of exposure. `NC(=O)c1sc(N2CCOCC2)cc1OCCc1ccccc1`: the MIC90 in data set [3] is 0.72 to 0.8 µM (≈ 0.239 to 0.266 µg/mL). This compound registered a CLH in data set [6] of 3.5 mL/min/g. Moreover, the INH in data set [7] is 5 µM; in data set [8], 5.1 µM; in data set [9], less than 5 µM; in [10], 5.9 µM. Moreover, in data set [11], the Activity was more than 100 µM. This compound also showed an AUC in data set [12] of 29000 ng·min/mL. For the same compound, the inhibition entry in [2] was “Dose-dependent effect”.

Turning to `NC(=O)c1sc(-n2nccn2)cc1OCCc1ccccc1`, in data set [1], the intrinsic clearance was found to be 30 mL/min/g.

For `CC1(COc2cc(N3CCOCC3)sc2C(N)=O)COC1`, the AUC in [12] amounted to 980000 ng·min/mL.

For the compound `CO[C@H]1/C=C/O[C@@]2(C)Oc3c(C)c(O)c4c(O)c(c(/C=N/N5CCN(C)CC5)c(O)c4c3C2=O)NC(=O)/C(C)=C\C=C\[C@H](C)[C@H](O)[C@@H](C)[C@@H](O)[C@@H](C)[C@H](OC(C)=O)[C@@H]1C`, in [5], the inhibition result was “Active”.

On to `CCOC(=O)NC(=O)c1sc(N2CCOCC2)cc1OCCc1ccccc1`, for which the intrinsic clearance in data set [1] stood at 1 mL/min/g.

As to `CON(C)C(=O)c1sc(N2CCOCC2)cc1OCCc1ccccc1`, in data set [4], the IC50 came out at 78 µM.

Consider `NC(=O)c1sc(N2CCOCC2)cc1OCCN1CCOCC1`, for which the intrinsic clearance in data set [1] is 0.9 mL/min/g.

For `NC(=O)c1sc(N2CCOCC2=O)cc1OCCc1ccccc1`, the intrinsic clearance in data set [1] is 7 mL/min/g.

In turn, `NC(=O)c1sc(N2CCOCC2)cc1OCCc1ccc(OC(F)(F)F)cc1` came in with an MIC90 in [3] of 0.2 to 0.24 µM (≈ 0.0833 to 0.0999 µg/mL). Besides, the Drug metabolism result in data set [13] and in [14] was “Metabolite_Detected” throughout. Moreover, the Activity result in data set [15] is given as “Non-Toxic”. In addition, the inhibition result in [2] is “Dose-dependent effect”.

Consider `NC(=O)c1ccc(N2CCOCC2)cc1OCCc1ccccc1`, for which the intrinsic clearance in data set [1] was 12 mL/min/g.

As to `NC(=O)c1sc(N2CCOCC2)cc1OCc1ccccc1`, the intrinsic clearance in data set [1] was found to be 14 mL/min/g.

In the case of `COc1c(N2C[C@@H]3CCCN[C@@H]3C2)c(F)cc2c(=O)c(C(=O)O)cn(C3CC3)c12` [MOXIFLOXACIN], in data set [16], the Activity result is listed as “Non-Toxic”.

In turn, `CC1COCCN1c1cc(OCCc2ccccc2)c(C(N)=O)s1` (stereo not drawn) yielded an MIC90 in [3] of more than 20 µM. In data set [4], the IC50 was determined as 77 µM. In addition, in [1], the intrinsic clearance came out at 11 mL/min/g.

Consider `COC(=O)c1sc(N2CCOCC2)cc1OCCc1ccccc1`, for which the intrinsic clearance in data set [1] was determined as 50 mL/min/g.

Regarding `NC(=O)c1sc(CN2CCOCC2)cc1OCCc1ccccc1`, in [1], the intrinsic clearance amounted to 3 mL/min/g.

As for `COc1cccc(CCOc2cc(N3CCOCC3)sc2C(N)=O)c1`, the intrinsic clearance in [1] was determined as 10 mL/min/g.

On to `NC(O)C1SC(N2CCOCC2)CC1OCC(F)(F)C1CCCCC1` (stereo not drawn), for which the MIC90 in data set [3] is more than 20 µM. For the same compound, in data set [4], the IC50 came out at 95 µM. Also, in data set [1], the intrinsic clearance was 19 mL/min/g.

In the case of `COc1ccc(CCOc2cc(N3CCOCC3)sc2C(N)=O)cc1`, the MIC90 in data set [3] was in the range of 0.6 to 0.63 µM (≈ 0.217 to 0.228 µg/mL).

Consider `COc1ccccc1CCOc1cc(N2CCOCC2)sc1C(N)=O`, for which the intrinsic clearance in data set [1] was found to be 26 mL/min/g.
